Measurements taken from ChEMBL document CHEMBL5678802, “Small-molecule p21-activated kinase inhibitor PF-3758309 is a potent inhibitor of oncogenic signaling and tumor growth” (Proc Natl Acad Sci U S A, 2010).
pIC50, pKi: −log10 of the molar value.

Key:
SW-403 = assay: Antiproliferative activity against human SW403 cells assessed as inhibition of cell proliferation incubated for 3 days by CellTiter-Glo Luminescent Cell Viability Assay; assay type: functional, cell-based; conditions: SW-403, 72 h
In short: (§1)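 Cells of each line were plated in 384-well plates on day 1 and exposed to compound from day 2 for 3 days. On day 5 all medium was aspirated. Viable cell number was read by CellTiter-Glo luminescence, which quantifies cellular ATP.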

COLO 205 = assay: Antiproliferative activity against human COLO 205 cells assessed as inhibition of cell proliferation incubated for 3 days by CellTiter-Glo Luminescent Cell Viability Assay; assay type: functional, cell-based; conditions: COLO 205, 72 h
In short: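 Cancer cell lines seeded in 384-well plates on day 1; compound added on day 2 and left for 3 days. On day 5 all medium was aspirated, and viable cells were quantified by CellTiter-Glo luminescence, which measures cellular ATP. Dose-dependent effects on proliferation were determined.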

NCI-H2087 = assay: Antiproliferative activity against human NCI-H2087 cells assessed as inhibition of cell proliferation incubated for 3 days by CellTiter-Glo Luminescent Cell Viability Assay; assay type: functional, cell-based; conditions: NCI-H2087, 72 h; in short: as §1
NCI-H1975 = assay: Antiproliferative activity against human NCI-H1975 cells assessed as inhibition of cell proliferation incubated for 3 days by CellTiter-Glo Luminescent Cell Viability Assay; assay type: functional, cell-based; conditions: NCI-H1975, 72 h
In short: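 Cancer cell lines seeded in 384-well plates on day 1; compound added on day 2 and incubated 3 days. On day 5 media aspirated and viable cells quantified by ATP content using CellTiter-Glo luminescence; dose-dependent proliferation effects determined.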

[1] = biological target: Proto-oncogene tyrosine-protein kinase Src (Homo sapiens, UniProt P12931); assay: Inhibition of human SRC in presence of ATP relative to control; conditions: concentration not given here
[2] = biological target: T1, cGMP-dependent protein kinase 1 (Homo sapiens, UniProt Q13976); assay: Inhibition of human PRKG1 assessed as inhibition constant in presence of ATP
T1 sequence (Q13976 whole entry): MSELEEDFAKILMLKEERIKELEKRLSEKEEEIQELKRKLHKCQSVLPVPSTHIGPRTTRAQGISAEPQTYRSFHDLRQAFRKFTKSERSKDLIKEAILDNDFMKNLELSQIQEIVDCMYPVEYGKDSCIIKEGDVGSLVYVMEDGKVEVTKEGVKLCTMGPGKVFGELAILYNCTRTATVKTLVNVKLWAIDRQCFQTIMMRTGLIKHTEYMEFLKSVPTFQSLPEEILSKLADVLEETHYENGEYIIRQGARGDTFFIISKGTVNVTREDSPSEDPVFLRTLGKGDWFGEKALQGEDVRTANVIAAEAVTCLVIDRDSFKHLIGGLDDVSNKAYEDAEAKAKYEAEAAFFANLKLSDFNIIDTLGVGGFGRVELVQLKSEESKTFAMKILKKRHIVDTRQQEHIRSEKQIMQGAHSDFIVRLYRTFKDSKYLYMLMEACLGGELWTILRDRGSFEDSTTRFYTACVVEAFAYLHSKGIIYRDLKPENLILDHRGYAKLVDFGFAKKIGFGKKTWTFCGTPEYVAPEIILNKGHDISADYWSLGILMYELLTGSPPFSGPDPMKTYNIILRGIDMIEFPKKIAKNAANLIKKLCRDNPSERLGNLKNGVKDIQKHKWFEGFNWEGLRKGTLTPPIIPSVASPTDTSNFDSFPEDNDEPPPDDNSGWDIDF

[3] = biological target: Tyrosine-protein kinase Fyn (Homo sapiens, UniProt P06241); assay: Inhibition of human FYN in presence of ATP by cellular assay
[4] = biological target: High affinity nerve growth factor receptor (Homo sapiens, UniProt P04629); assay: Inhibition of human TRKa in presence of ATP by cellular assay
High affinity nerve growth factor receptor, sequence (P04629 whole entry): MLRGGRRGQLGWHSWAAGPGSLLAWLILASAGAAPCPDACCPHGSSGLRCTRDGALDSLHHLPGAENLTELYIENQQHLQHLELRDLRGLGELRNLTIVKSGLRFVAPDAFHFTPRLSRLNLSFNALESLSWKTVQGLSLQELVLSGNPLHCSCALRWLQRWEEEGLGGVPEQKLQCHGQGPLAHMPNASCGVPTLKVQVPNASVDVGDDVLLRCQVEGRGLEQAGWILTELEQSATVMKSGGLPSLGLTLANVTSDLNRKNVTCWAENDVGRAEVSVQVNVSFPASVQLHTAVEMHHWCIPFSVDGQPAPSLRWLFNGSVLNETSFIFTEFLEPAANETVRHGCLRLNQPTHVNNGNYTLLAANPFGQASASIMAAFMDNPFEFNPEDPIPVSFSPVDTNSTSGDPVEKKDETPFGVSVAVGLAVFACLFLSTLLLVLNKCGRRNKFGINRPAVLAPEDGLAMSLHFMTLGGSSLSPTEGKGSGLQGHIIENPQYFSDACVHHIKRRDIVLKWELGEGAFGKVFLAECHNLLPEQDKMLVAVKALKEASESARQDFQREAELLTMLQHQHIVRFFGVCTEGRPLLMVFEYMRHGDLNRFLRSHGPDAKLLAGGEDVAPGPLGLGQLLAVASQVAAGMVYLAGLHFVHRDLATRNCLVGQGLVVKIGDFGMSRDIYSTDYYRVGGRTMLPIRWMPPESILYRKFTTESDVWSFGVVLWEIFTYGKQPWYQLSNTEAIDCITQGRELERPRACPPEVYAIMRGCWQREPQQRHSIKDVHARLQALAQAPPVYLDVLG

Proto-oncogene tyrosine-protein kinase Src, sequence (P12931 2-536 limits assumed): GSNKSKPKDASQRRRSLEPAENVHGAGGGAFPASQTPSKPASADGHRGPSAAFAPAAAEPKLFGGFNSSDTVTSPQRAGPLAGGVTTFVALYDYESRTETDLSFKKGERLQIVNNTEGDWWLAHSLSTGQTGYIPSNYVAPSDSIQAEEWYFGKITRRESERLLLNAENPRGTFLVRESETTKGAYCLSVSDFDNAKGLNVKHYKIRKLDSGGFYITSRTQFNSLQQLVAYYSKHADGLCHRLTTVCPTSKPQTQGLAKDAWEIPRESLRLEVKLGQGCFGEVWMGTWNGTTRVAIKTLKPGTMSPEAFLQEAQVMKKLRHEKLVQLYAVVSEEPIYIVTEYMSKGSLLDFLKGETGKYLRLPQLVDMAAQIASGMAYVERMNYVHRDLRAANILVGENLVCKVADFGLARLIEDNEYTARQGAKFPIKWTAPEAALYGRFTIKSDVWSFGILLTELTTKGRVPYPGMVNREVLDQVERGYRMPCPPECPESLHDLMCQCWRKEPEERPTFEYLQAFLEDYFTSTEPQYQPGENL
Tyrosine-protein kinase Fyn, sequence (P06241 whole entry): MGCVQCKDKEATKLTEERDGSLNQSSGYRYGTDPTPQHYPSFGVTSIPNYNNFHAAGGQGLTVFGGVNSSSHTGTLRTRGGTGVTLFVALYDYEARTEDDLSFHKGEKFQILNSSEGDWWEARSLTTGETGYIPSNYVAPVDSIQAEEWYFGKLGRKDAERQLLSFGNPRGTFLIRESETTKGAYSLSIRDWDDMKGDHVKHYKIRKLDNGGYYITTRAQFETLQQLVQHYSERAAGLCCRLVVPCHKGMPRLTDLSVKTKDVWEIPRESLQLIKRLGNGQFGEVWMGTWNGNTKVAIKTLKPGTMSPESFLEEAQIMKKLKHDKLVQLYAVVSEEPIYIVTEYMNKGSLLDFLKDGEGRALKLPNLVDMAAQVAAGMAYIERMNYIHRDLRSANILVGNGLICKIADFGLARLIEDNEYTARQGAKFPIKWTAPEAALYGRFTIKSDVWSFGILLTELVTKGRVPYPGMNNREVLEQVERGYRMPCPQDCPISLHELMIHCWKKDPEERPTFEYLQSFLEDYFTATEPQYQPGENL

Structure (SMILES): Cc1nc(Nc2n[nH]c3c2CN(C(=O)N[C@H](CN(C)C)c2ccccc2)C3(C)C)c2sccc2n1 [PF-03758309]
- pIC50 (SW-403): 8.66
- pIC50 (COLO 205): 8.55
- pIC50 (NCI-H2087): 8.37
- pIC50 (NCI-H1975): 7.77
- inhibition [1]: 96%
- pKi [2]: 7.82
- pIC50 [3]: 5.96
- pIC50 [4]: 5.62
